Measured values published in ChEMBL document CHEMBL1131459, “2-Substituted (2SR)-2-amino-2-((1SR,2SR)-2-carboxycycloprop-1-yl)glycines as potent and selective antagonists of group II metabotropic glutamate receptors. 1. Effects of alkyl, arylalkyl, and diarylalkyl substitution” (J Med Chem, 1998).

Legend:
[1] = Inhibitory activity for Group II Metabotropic glutamate receptor in rat forebrain membranes by using [3H]glutamate radioligand; type: cell membranes, Membrane
In short: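 Displacement of [³H]glutamic acid binding in rat forebrain membranes, an assay described as selective for group II mGluRs. Each compound was tested as a mixture of four isomers (two racemic diastereomers). Some values are the average of two determinations and some of three.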

[2] = target: T1, Metabotropic glutamate receptor 2 (Homo sapiens, UniProt Q14416); experiment: Compound was tested its ability to block 1S,3R-ACPD-induced inhibition of forskolin stimulated cyclic-AMP in non-neuronal cell line expressing human Metabotropic glutamate receptor 2; Agonist; type: functional
[3] = target: T2, Metabotropic glutamate receptor 3 (Homo sapiens, UniProt Q14832); experiment: Compound was tested its ability to block 1S,3R-ACPD-induced inhibition of forskolin stimulated cyclic-AMP in non-neuronal cell line expressing human Metabotropic glutamate receptor 3; Agonist; type: functional
[4] = target: T1, Metabotropic glutamate receptor 2; experiment: Ability to block 1S,3R-ACPD-induced inhibition of forskolin stimulated cyclic-AMP in non-neuronal cell line expressing human Metabotropic glutamate receptor 2; type: functional
[5] = target: T2, Metabotropic glutamate receptor 3; experiment: Ability to block 1S,3R-ACPD-induced inhibition of forskolin stimulated cyclic-AMP in non-neuronal cell line expressing human Metabotropic glutamate receptor 3; type: functional

T2 sequence (Q14832 whole entry): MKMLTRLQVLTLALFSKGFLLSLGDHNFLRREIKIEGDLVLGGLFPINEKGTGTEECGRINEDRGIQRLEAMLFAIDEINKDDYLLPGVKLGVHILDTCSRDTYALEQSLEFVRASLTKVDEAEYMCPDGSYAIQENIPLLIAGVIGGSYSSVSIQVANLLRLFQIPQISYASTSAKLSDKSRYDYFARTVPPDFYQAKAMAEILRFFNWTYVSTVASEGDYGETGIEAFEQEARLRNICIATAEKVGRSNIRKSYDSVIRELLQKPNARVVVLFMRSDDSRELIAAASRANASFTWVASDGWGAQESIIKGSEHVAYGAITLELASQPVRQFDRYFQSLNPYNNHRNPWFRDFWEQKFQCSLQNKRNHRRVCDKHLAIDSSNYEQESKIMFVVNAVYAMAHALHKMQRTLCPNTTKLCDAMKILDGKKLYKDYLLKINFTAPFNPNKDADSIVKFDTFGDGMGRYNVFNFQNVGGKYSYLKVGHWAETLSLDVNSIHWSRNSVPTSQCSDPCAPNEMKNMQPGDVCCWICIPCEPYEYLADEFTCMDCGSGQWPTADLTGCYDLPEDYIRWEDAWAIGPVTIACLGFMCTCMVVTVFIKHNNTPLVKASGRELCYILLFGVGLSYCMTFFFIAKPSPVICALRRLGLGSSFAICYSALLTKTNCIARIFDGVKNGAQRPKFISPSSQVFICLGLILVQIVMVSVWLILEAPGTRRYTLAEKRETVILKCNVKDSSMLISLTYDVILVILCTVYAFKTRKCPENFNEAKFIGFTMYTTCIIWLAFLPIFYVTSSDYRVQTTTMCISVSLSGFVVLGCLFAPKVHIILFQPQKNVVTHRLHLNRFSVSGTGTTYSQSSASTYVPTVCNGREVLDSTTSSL
T1 sequence (Q14416 whole entry): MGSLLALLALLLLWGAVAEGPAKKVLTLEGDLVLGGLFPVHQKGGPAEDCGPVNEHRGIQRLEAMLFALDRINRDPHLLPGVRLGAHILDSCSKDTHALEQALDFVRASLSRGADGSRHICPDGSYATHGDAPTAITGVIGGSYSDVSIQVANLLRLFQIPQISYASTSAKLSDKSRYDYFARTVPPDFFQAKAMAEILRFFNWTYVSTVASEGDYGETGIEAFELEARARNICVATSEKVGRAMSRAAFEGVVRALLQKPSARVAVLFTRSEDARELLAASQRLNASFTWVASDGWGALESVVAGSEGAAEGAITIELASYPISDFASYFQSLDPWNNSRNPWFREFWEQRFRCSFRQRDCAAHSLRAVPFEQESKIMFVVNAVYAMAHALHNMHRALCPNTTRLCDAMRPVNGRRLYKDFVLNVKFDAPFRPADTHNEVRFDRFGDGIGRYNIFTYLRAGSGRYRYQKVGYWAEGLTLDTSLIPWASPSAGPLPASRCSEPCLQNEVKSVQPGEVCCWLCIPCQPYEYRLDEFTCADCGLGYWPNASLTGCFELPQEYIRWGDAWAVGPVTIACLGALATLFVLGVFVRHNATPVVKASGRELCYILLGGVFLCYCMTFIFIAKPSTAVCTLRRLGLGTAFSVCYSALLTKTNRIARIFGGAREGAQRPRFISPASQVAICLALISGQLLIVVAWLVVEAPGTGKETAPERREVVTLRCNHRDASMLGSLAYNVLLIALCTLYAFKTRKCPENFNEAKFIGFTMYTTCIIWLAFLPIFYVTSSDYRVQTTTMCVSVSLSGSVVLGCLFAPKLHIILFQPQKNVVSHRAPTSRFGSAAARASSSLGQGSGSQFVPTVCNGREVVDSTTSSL

Row | SMILES | IC50 [1] [µM] | IC50 [2] | IC50 [3] | IC50 [4] [µM] | IC50 [5] [µM]
1 | CCC[C@](N)(C(=O)O)C1C[C@@H]1C(=O)O (some centres not stated) | 2.1 | – | – | – | –
2 | N[C@@](CC1CCCc2ccccc21)(C(=O)O)C1C[C@@H]1C(=O)O (some centres not stated) | 0.23 | – | – | – | –
3 | N[C@@](CC1CCCC1)(C(=O)O)C1C[C@@H]1C(=O)O (some centres not stated) | 1.4 | – | – | – | –
4 | CCCCCCCC[C@](N)(C(=O)O)C1C[C@@H]1C(=O)O (some centres not stated) | 1.7 | – | – | – | –
5 | CCCC[C@](N)(C(=O)O)C1C[C@@H]1C(=O)O (some centres not stated) | 1.4 | – | – | – | –
6 | CCCCC[C@](N)(C(=O)O)C1C[C@@H]1C(=O)O (some centres not stated) | 1.8 | – | – | – | –
7 | CC(C)[C@](N)(C(=O)O)C1C[C@@H]1C(=O)O (some centres not stated) | > 10 | – | – | – | –
8 | N[C@@](CCC1CCCCC1)(C(=O)O)C1C[C@@H]1C(=O)O (some centres not stated) | 0.38 | – | – | – | –
9 | CC(C)CC[C@](N)(C(=O)O)C1C[C@@H]1C(=O)O (some centres not stated) | 1.1 | – | – | – | –
10 | CC(C)CCC[C@](N)(C(=O)O)C1C[C@@H]1C(=O)O (some centres not stated) | 0.85 | – | – | – | –
11 | N[C@@H](C(=O)O)C1C[C@@H]1C(=O)O (some centres not stated) | 0.47 | Agonist | Agonist | – | –
12 | N[C@@](CCc1ccc2ccccc2c1)(C(=O)O)C1C[C@@H]1C(=O)O (some centres not stated) | 2.8 | – | – | – | –
13 | N[C@@](CC1CCOc2ccccc21)(C(=O)O)C1C[C@@H]1C(=O)O (some centres not stated) | 0.63 | – | – | – | –
14 | N[C@@](CC1c2ccccc2Oc2ccccc21)(C(=O)O)[C@H]1C[C@@H]1C(=O)O | 0.01 | – | – | – | –
15 | NC(CC1CCCCC1)(C(=O)O)[C@H]1C[C@@H]1C(=O)O (some centres not stated) | 0.23 | – | – | 1.1 | 1.4
16 | CCC(N)(C(=O)O)[C@H]1C[C@@H]1C(=O)O (some centres not stated) | 2.2 | – | – | 6.5 | 2.5
17 | Cn1cc(CCC(N)(C(=O)O)[C@H]2C[C@@H]2C(=O)O)c2ccccc21 (some centres not stated) | 0.28 | – | – | 1.4 | 1.2
18 | NC(CCc1ccsc1)(C(=O)O)[C@H]1C[C@@H]1C(=O)O (some centres not stated) | 0.21 | – | – | 1 | 0.57
19 | NC(CCc1ccccc1)(C(=O)O)[C@H]1C[C@@H]1C(=O)O (some centres not stated) | 0.32 | – | – | 0.85 | 0.65

Row | SMILES | IC50 [1] [µM] | IC50 [2] | IC50 [3] | IC50 [4] [µM] | IC50 [5] [µM]
20 | NC(CCc1cccc2ccccc12)(C(=O)O)[C@H]1C[C@@H]1C(=O)O (some centres not stated) | – | – | – | 0.24 | 0.47
21 | NC(CCCc1ccccc1)(C(=O)O)[C@H]1C[C@@H]1C(=O)O (some centres not stated) | 0.63 | – | – | 1 | 0.55
22 | NC(CCCCc1ccccc1)(C(=O)O)[C@H]1C[C@@H]1C(=O)O (some centres not stated) | 2.3 | – | – | 0.45 | 2.8
23 | NC(CCC12CC3CC(CC(C3)C1)C2)(C(=O)O)[C@H]1C[C@@H]1C(=O)O (some centres not stated) | 0.2 | – | – | 0.24 | 0.76
24 | N[C@@](CC(c1ccccc1)c1ccccc1)(C(=O)O)[C@H]1C[C@@H]1C(=O)O | 0.24 | – | – | 4.36 | 0.28
25 | N[C@@](CC(Cc1ccccc1)Cc1ccccc1)(C(=O)O)C1C[C@@H]1C(=O)O (some centres not stated) | > 10 | – | – | – | –
26 | C[C@](N)(C(=O)O)C1C[C@@H]1C(=O)O (some centres not stated) | 6.2 | – | – | – | –
27 | N[C@@](CCC1CCNCC1)(C(=O)O)C1C[C@@H]1C(=O)O (some centres not stated) | > 10 | – | – | – | –
28 | N[C@@](COc1ccccc1)(C(=O)O)C1C[C@@H]1C(=O)O (some centres not stated) | 11.2 | – | – | – | –
29 | N[C@@](Cc1ccccc1)(C(=O)O)C1C[C@@H]1C(=O)O (some centres not stated) | > 10 | – | – | > 10 | > 10
30 | CC(C[C@](N)(C(=O)O)C1C[C@@H]1C(=O)O)c1ccccc1 (some centres not stated) | 0.2 | – | – | – | –
31 | CC(C)C[C@](N)(C(=O)O)C1C[C@@H]1C(=O)O (some centres not stated) | 0.7 | – | – | 1.6 | 1.8
32 | N[C@@](CC1CCC1)(C(=O)O)C1C[C@@H]1C(=O)O (some centres not stated) | 29.5 | – | – | > 10 | > 10
33 | N[C@@](CCC1C2CC3CC(C2)CC1C3)(C(=O)O)C1C[C@@H]1C(=O)O (some centres not stated) | 0.55 | – | – | – | –
34 | N[C@@](CCCC(c1ccccc1)c1ccccc1)(C(=O)O)C1C[C@@H]1C(=O)O (some centres not stated) | 7 | – | – | – | –
35 | N[C@@](CC1c2ccccc2Sc2ccccc21)(C(=O)O)C1C[C@@H]1C(=O)O (some centres not stated) | 0.019 | – | – | – | –
36 | N[C@@](CCC(c1ccccc1)c1ccccc1)(C(=O)O)C1C[C@@H]1C(=O)O (some centres not stated) | 7.1 | – | – | > 10 | > 10
37 | N[C@@](CCc1cccs1)(C(=O)O)C1C[C@@H]1C(=O)O (some centres not stated) | 0.58 | – | – | – | –
38 | N[C@](C(=O)O)(C1Cc2ccccc2C1)C1C[C@@H]1C(=O)O (some centres not stated) | > 10 | – | – | – | –
